What all share (format): tissue-based
Assay [1] addresses Calcium-activated potassium channel subunit alpha-1 (Rattus norvegicus) (UniProt Q62976). The assay can be described thus: (§1) Activation of BK channel in Wistar rat thoracic aorta assessed as relaxation of KCl-induced contraction. An outline of the steps:
(§2)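 Endothelium-denuded aortic rings in Tyrode at 37 °C, gassed 95% O2/5% CO2. Denudation was confirmed by under 10% acetylcholine relaxation of KCl 20 mM tone. Rings were precontracted with KCl 20 mM, then given cumulative 3-fold increasing concentrations from 10 nM (DMSO stock, diluted in Tyrode). Efficacy was maximal relaxation as % of KCl tone; pIC50 was derived only when efficacy was ≥55%. 5-10 experiments.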

Assay [2] concerns the target Calcium-activated potassium channel subunit alpha-1 (Rattus norvegicus, UniProt Q62976). Described as §1. Summed up:
as §2

In assay [3] the target is Calcium-activated potassium channel subunit alpha-1 (Rattus norvegicus) (UniProt Q62976). The assay can be described thus: Activation of BK channel in Wistar rat thoracic aorta assessed as relaxation of KCl-induced contraction in presence of potassium channel blocker TEAC. Summed up:
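Endothelium-denuded aortic rings in gassed Tyrode at 37 °C, incubated with tetraethylammonium chloride 10 mM for 20 min before KCl 20 mM precontraction. Cumulative 3-fold increasing concentrations from 10 nM were added at the plateau. Relaxation was expressed as % of KCl tone, with pIC50 as the negative log molar concentration halving the tone. 5-10 experiments.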

Molecules are shown by their SMILES.

Sequence of Calcium-activated potassium channel subunit alpha-1 (Rattus norvegicus) (Q62976 whole entry): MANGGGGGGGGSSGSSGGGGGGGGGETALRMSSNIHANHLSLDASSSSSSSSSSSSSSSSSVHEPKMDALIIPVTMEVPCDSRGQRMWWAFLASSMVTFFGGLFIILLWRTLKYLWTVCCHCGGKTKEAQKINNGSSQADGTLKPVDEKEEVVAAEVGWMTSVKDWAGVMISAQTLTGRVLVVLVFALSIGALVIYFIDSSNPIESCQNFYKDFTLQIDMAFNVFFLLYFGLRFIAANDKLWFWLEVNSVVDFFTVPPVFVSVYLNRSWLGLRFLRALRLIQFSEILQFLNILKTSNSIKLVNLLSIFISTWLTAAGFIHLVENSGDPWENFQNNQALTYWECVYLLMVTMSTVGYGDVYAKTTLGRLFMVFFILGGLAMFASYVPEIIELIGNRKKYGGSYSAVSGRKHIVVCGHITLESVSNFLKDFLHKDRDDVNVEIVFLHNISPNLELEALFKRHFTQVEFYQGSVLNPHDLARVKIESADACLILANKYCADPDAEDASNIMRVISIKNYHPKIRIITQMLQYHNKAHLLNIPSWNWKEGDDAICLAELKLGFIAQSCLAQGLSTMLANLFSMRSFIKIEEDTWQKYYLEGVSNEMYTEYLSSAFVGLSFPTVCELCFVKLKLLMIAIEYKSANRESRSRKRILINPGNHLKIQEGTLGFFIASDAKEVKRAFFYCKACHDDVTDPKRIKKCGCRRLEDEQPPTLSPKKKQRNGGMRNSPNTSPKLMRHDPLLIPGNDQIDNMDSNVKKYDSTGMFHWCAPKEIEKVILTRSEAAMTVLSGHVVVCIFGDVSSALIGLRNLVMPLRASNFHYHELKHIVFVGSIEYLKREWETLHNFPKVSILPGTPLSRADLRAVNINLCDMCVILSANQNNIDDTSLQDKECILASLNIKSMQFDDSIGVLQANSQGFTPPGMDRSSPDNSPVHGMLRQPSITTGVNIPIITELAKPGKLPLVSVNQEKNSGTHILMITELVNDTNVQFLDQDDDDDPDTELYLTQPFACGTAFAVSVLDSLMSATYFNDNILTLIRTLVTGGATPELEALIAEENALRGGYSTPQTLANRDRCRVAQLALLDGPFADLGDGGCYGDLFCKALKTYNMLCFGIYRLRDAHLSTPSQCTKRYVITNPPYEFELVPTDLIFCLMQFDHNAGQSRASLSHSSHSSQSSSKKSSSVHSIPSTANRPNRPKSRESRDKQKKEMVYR
Sequence of Calcium-activated potassium channel subunit alpha-1 (Q62976 whole entry): as above

As for `Cc1c(C(=O)Nc2ccccc2O)nnn1Cc1ccccc1F`, in assay [1], the Emax came to 35%.
As to `Cc1c(C(=O)Nc2ccccc2O)nnn1Cc1ccccc1Cl`, the Emax in assay [1] is 52%.
On the same count and under the same terms, next, `Cc1c(C(=O)NCc2ccccc2O)nnn1Cc1ccccc1Cl`: 49%.
Same read-out and setting: to `Cc1c(C(=O)NCc2ccccc2)nnn1Cc1ccccc1O` belongs 48%.
Consider `O=c1[nH]c2cc(C(F)(F)F)ccc2n1-c1cc(C(F)(F)F)ccc1O`, for which the Emax in assay [1] was 94%. Besides, in assay [2], the IC50 was 5.13 µM.
Turning to `Cc1c(C(=O)Nc2ccc(Cl)cc2)nnn1Cc1ccccc1O`, the maximum response (Emax) in assay [1] was determined as 53%.
As to `Cc1c(C(=O)NCc2ccccc2O)nnn1Cc1ccccc1O`, in assay [1], the Emax came to 76%. The IC50 in assay [2] was 21.9 µM.
For `Cc1c(C(=O)Nc2ccccc2O)nnn1Cc1ccccc1O`, in that order: 81% and 20.4 µM.
For the compound `Cc1c(C(=O)NCc2ccccc2O)nnn1Cc1ccccc1F`, in assay [1], the Emax came to 24%.
On to `Cc1c(C(=O)Nc2ccccc2)nnn1Cc1ccccc1O`, for which the figures for the Emax in assay [1] and in assay [3] were 89% and 37%, respectively. Further, the IC50 in assay [2] is 17.8 µM.
`Cc1c(C(=O)NCc2ccccc2Cl)nnn1Cc1ccccc1O`: the Emax in assay [1] came to 51%.

The values are drawn from ChEMBL document CHEMBL1154477, “1,2,3-Triazol-carboxanilides and 1,2,3-triazol-(N-benzyl)-carboxamides as BK-potassium channel activators. XII” (Eur J Med Chem, 2008).
